Results taken from ChEMBL document CHEMBL4706730, “A Set of Highly Sensitive Sirtuin Fluorescence Probes for Screening Small-Molecular Sirtuin Defatty-Acylase Inhibitors” (ACS Med Chem Lett, 2021).
Calls of active or inactive are those of the source. The rule behind the calls is not given here. Numbered stars: 1 amine (or outer) side, 2 acyl side, 3 side chain; on linkers, the order of the positions; unused ones are H or OH. Square brackets hold non-standard residues; d marks the D form. Peptide text beside a SMILES is read from it. * marks the point of attachment. Lys(thiomyristoyl) = CCCCCCCCCCCCCC(=S)NCCCC[C@H](N)C(=O)O; X1 = O=C(O)c1cc(NC(=S)*)ccc1-c1c2ccc(=O)cc-2oc2cc(O)ccc12; X2 = CN(CCC(=O)*)c1ccc(/N=N/c2ccc([N+](=O)[O-])cc2)cc1; Achc(trans-4) = O=C([C@H]1CC[C@H](N[*:1])CC1)[*:2]; X3 = CN(C)c1ccc(/N=N/c2ccc(CCC(=O)*)cc2)cc1; X5 = O=C(Cc1ccc(/N=N/c2ccc(O)cc2)cc1)*

Key:
[1] = molecular target: T1, NAD-dependent protein deacetylase sirtuin-2 (Homo sapiens) (UniProt Q8IXJ6); assay: (§1) Inhibition of 5-(3-((1r,4r)-4-((5S,8S,11S,14S,17S,20S,29S)-11-((1H-imidazol-4-yl)methyl)-1,33-diamino-5-carbamoyl-17-(4-(4-(4-((4-(dimethylamino)phenyl)diazenyl)phenyl)butanamido)butyl)-8,14-bis(3-guanidinopropyl)-20-methyl-7,10,13,16,19,22,25,28-octaoxo-6,9,12,15,18,21,24,27-octaazatritriacontan-29-ylcarbamoyl)cyclohexyl)thioureido)-2-(6-hydroxy-3-oxo-3H-xanthen-9-yl)benzoic acid binding to SIRT2 (unknown origin) at 10 uM measured after 2 hrs in presence of NAD+ by fluorometric method relative to control
T1 sequence (whole entry): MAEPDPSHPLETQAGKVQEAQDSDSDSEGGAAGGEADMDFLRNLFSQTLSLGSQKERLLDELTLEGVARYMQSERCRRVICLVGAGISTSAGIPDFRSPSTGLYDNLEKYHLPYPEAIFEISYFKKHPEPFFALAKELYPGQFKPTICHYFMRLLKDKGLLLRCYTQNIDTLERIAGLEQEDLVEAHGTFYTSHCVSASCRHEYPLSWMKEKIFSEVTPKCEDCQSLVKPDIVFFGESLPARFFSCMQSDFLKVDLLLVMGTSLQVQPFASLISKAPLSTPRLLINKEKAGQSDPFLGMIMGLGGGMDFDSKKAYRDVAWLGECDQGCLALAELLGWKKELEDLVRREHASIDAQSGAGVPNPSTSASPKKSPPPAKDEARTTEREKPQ
How it was run: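 In the primary library screen, 384-well plates held SIRT2 with the Dabcyl-BH/H4K16 one-step FRET probe. Each compound was tested at 10 μM with 0.5% DMSO, and inhibition was taken from the fluorescence signal.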

[2] = molecular target: NAD-dependent protein deacylase sirtuin-6 (Homo sapiens) (UniProt Q8N6T7); assay: Inhibition of 5-[[(1r,4r)-4-[[(1S)-4-amino-1-[[(1S,2R)-1-[[(1S)-2-[[(1S)-1-[[(1S)-1-[[(1S)-2-[[(1S,2R)-1-[[2-(carboxymethylamino)-2-oxoethyl]carbamoyl]-2-hydroxypropyl]amino]-1-(hydroxymethyl)-2-oxoethyl]carbamoyl]-5-[3-[N-methyl-4-[(4-nitrophenyl)azo]anilino]propanoylamino]pentyl]carbamoyl]-4-guanidinobutyl]amino]-1-methyl-2-oxoethyl]carbamoyl]-2-hydroxypropyl]carbamoyl]-4-oxobutyl]carbamoyl]cycl …
Target sequence in this assay (Q8N6T7 whole entry, looked up): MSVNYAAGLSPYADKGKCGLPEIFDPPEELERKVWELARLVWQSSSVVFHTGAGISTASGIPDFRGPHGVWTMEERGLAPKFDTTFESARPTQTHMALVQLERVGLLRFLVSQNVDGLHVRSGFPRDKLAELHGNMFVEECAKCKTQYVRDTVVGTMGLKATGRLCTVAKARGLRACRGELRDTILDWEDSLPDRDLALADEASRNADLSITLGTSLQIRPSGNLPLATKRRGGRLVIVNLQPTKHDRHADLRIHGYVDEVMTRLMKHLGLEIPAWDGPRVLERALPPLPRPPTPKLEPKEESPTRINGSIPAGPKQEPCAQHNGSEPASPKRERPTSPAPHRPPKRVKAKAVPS

[3] = molecular target: T2, NAD-dependent protein deacetylase sirtuin-2 (Homo sapiens, UniProt Q8IXJ6); assay: as §1, with “origin)” for “origin) at 10 uM”, “method” for “method relative to control”
T2 sequence (Q8IXJ6 whole entry): T1 sequence (whole entry)
How it was run: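 The second screen used the same SIRT2 one-step FRET probe conditions, validated at 2.92 nM SIRT2. Compounds were tested over a range of concentrations to check dose-dependency, and the IC50 was derived from the dose–response curve.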

[4] = molecular target: T3, NAD-dependent protein lipoamidase sirtuin-4, mitochondrial (Homo sapiens) (UniProt Q9Y6E7); assay: Binding affinity to SIRT4 (unknown origin) assessed as increase in fluorescence intensity at 2.5 uM measured at 5 mins interval for 1 hr in presence of NAD+ by fluorometric method relative to control
T3 sequence (whole entry): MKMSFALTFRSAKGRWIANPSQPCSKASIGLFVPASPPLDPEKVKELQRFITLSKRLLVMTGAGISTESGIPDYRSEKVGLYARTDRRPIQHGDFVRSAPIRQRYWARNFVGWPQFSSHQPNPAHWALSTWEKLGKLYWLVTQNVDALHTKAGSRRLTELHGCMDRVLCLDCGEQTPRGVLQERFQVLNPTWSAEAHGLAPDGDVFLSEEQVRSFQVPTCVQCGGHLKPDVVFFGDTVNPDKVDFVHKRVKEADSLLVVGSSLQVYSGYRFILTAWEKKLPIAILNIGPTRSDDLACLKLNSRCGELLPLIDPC
How it was run: (§2)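 Each FITC/quencher FRET peptide probe was incubated with recombinant SIRT1–7 in 96-well half-area plates at 37 °C for 1 h. The fluorescence increase is reported as a fold change, SIRT(+) signal over SIRT(−) signal, after 1 h.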

[5] = molecular target: T1, NAD-dependent protein deacetylase sirtuin-2 (Homo sapiens); assay: Binding affinity to SIRT2 (unknown origin) assessed as increase in fluorescence intensity at 2.92 to 8.75 nM measured at 5 mins interval for 4 hrs in presence of NAD+ by fluorometric method; details: dose 2.92-8.75 nM
[6] = molecular target: NAD-dependent protein deacylase sirtuin-5, mitochondrial (Homo sapiens) (UniProt Q9NXA8); assay: Binding affinity to SIRT5 (unknown origin) assessed as increase in fluorescence intensity at 2.5 uM measured at 5 mins interval for 1 hr in presence of NAD+ by fluorometric method relative to control; how it was run: as §2
NAD-dependent protein deacylase sirtuin-5, mitochondrial (Homo sapiens), sequence (Q9NXA8 37-310 limits assumed): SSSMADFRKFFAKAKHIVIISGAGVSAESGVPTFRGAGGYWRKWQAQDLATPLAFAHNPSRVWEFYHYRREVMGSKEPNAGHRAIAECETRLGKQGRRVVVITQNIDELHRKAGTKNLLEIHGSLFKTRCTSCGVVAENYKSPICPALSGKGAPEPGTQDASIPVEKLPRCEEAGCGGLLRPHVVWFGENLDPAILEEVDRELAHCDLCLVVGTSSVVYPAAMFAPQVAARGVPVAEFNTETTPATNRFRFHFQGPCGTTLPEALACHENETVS

[7] = molecular target: T4, NAD-dependent protein deacetylase sirtuin-7 (Homo sapiens) (UniProt Q9NRC8); assay: Binding affinity to SIRT7 (unknown origin) assessed as increase in fluorescence intensity at 2.5 uM measured at 5 mins interval for 1 hr in presence of NAD+ by fluorometric method relative to control; how it was run: as §2
T4 sequence (whole entry): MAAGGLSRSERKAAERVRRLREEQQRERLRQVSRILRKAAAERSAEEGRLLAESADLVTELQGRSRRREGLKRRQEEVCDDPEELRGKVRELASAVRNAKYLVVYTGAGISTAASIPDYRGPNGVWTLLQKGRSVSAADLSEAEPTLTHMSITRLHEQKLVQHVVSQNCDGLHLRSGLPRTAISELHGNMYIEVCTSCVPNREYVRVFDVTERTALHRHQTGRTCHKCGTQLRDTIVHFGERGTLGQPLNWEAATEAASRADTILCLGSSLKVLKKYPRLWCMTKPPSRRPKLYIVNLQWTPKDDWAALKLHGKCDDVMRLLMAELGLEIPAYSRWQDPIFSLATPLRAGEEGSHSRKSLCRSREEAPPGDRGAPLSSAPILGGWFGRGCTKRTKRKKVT

[8] = molecular target: T5, NAD-dependent protein deacetylase sirtuin-1 (Homo sapiens) (UniProt Q96EB6); assay: Binding affinity to SIRT1 (unknown origin) assessed as increase in fluorescence intensity at 2.5 uM measured at 5 mins interval for 1 hr in presence of NAD+ by fluorometric method relative to control; how it was run: as §2
T5 sequence (whole entry): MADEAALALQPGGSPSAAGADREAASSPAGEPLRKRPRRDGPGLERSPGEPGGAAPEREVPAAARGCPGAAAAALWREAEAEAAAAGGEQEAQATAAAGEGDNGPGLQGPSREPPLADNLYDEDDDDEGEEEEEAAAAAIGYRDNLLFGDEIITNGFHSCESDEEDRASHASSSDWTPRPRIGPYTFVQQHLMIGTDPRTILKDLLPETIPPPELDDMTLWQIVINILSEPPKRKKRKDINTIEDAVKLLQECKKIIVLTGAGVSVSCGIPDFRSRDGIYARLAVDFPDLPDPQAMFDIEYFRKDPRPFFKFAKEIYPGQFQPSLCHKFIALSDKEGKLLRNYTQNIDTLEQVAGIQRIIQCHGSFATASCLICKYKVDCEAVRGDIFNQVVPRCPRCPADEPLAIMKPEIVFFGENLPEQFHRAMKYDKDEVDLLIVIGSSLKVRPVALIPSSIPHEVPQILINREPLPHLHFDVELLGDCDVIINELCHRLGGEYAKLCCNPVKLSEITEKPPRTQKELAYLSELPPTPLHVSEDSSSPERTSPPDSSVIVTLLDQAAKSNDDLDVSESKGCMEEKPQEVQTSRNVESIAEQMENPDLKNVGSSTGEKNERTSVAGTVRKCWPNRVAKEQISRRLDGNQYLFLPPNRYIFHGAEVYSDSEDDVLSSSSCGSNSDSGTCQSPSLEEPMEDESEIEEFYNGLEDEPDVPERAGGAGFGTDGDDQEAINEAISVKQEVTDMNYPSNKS

[9] = molecular target: NAD-dependent protein deacylase sirtuin-6 (Homo sapiens) (UniProt Q8N6T7); assay: Binding affinity to SIRT6 (unknown origin) assessed as increase in fluorescence intensity at 2.5 uM measured at 5 mins interval for 1 hr in presence of NAD+ by fluorometric method relative to control; how it was run: as §2
Target sequence in this assay (Q8N6T7 whole entry): as the sequence (Q8N6T7 whole entry, looked up) above

[10] = molecular target: T1, NAD-dependent protein deacetylase sirtuin-2 (Homo sapiens); assay: Binding affinity to SIRT2 (unknown origin) assessed as increase in fluorescence intensity measured at 5 mins interval for 1 hr in presence of NAD+ by fluorometric method
[11] = molecular target: T1, NAD-dependent protein deacetylase sirtuin-2 (Homo sapiens); assay: Binding affinity to SIRT2 (unknown origin) assessed as increase in fluorescence intensity at 2.5 uM measured at 5 mins interval for 1 hr in presence of NAD+ by fluorometric method relative to control; how it was run: as §2
[12] = molecular target: T6, NAD-dependent protein deacetylase sirtuin-3, mitochondrial (Homo sapiens) (UniProt Q9NTG7); assay: Binding affinity to SIRT3 (unknown origin) assessed as increase in fluorescence intensity at 2.5 uM measured at 5 mins interval for 1 hr in presence of NAD+ by fluorometric method relative to control; how it was run: as §2
T6 sequence (whole entry): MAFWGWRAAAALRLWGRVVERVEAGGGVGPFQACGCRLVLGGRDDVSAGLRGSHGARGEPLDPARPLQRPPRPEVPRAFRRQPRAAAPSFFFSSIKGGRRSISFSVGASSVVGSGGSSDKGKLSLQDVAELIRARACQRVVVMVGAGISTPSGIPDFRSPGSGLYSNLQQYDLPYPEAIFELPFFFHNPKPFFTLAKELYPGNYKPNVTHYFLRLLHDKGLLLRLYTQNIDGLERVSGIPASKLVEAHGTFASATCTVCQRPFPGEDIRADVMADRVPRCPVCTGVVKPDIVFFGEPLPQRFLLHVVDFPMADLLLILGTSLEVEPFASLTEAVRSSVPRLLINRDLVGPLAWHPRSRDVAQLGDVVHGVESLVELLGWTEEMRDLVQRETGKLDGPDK

Row | SMILES | fold change (FC) [4] | fold change (FC) [6] | fold change (FC) [7] | fold change (FC) [8] | fold change (FC) [9] | fold change (FC) [11] | other results
1 | O=C1CCCCC1C1(O)C(=O)Nc2ccccc21 (stereo unspecified) |  |  |  |  |  |  | inhibition [1]: > 35%
2 | CCCCCCCCCCCCCC(=S)NCCCC[C@H](NC(=O)[C@@H](NC(=O)[C@H](CCCNC(=N)N)NC(C)=O)[C@@H](C)CC)C(=O)N[C@@H](CCCNC(=N)N)C(=O)N[C@@H](Cc1ccc(O)cc1)C(N)=O (Ac-RI[Lys(thiomyristoyl)]RY-NH2) |  |  |  |  |  |  | IC50 [2]: 100 nM
3 | CC[C@H](C)[C@H](NC(=O)[C@H](CCCNC(=N)N)NC(C)=O)C(=O)N[C@@H](CCCCNC(=O)Cc1ccc(/N=N/c2ccc(O)cc2)cc1)C(=O)N[C@@H](CCCNC(=N)N)C(=O)N[C@@H](Cc1ccc(O)cc1)C(N)=O (Ac-RIK(X5)RY-NH2) |  |  |  |  |  |  | IC50 [3]: 7 nM
4 | C=C(C)Cn1c(NCCO)nc2c1c(=O)[nH]c(=O)n2C |  |  |  |  |  |  | inhibition [1]: > 35%
5 | C[C@H](NC(=O)CNC(=O)CNC(=O)[C@H](CCCCN)NC(=O)[C@H]1CC[C@H](NC(=S)Nc2ccc(-c3c4ccc(=O)cc-4oc4cc(O)ccc34)c(C(=O)O)c2)CC1)C(=O)N[C@@H](CCCCNC(=O)CCCc1ccc(/N=N/c2ccc(N(C)C)cc2)cc1)C(=O)N[C@@H](CCCNC(=N)N)C(=O)N[C@@H](Cc1c[nH]cn1)C(=O)N[C@@H](CCCNC(=N)N)C(=O)N[C@@H](CCCCN)C(N)=O | 1.11 | 1.06 | 1 | 14.2 | 2.21 | 12 | Activity [5]: Active; Activity [10]: Dose-dependent effect
6 | CC[C@H](C)[C@H](NC(=O)[C@H](CCCNC(=N)N)NC(=O)[C@H](Cc1ccc(O)cc1)NC(=O)[C@H](CC(=O)O)NC(=O)[C@H]1CC[C@H](NC(=S)Nc2ccc(-c3c4ccc(=O)cc-4oc4cc(O)ccc34)c(C(=O)O)c2)CC1)C(=O)N[C@@H](CCCCNC(=O)CCc1ccc(/N=N/c2ccc(N(C)C)cc2)cc1)C(=O)N[C@@H](CCCNC(=N)N)C(=O)N[C@@H](Cc1ccc(O)cc1)C(=O)N[C@@H](Cc1c[nH]cn1)C(=O)N[C@H](C(N)=O)[C@@H](C)O (X1-[Achc(trans-4)]DYRIK(X3)RYHT-NH2) | 1.11 | 1.09 | 1.01 | 4.76 | 1.05 | 1.92 | fold change (FC) [12]: 1.96
7 | CN(CCC(=O)NCCCC[C@H](NC(=O)[C@H](Cc1ccccc1)NC(=O)[C@H](CO)NC(=O)[C@H](CCCCN)NC(=O)[C@H](CCCCN)NC(=O)[C@H]1CC[C@H](NC(=S)Nc2ccc(-c3c4ccc(=O)cc-4oc4cc(O)ccc34)c(C(=O)O)c2)CC1)C(=O)N[C@@H](CCC(=O)O)C(=O)N[C@@H](CCCNC(=N)N)C(=O)N[C@@H](CO)C(=O)N[C@@H](CO)C(N)=O)c1ccc(/N=N/c2ccc([N+](=O)[O-])cc2)cc1 (X1-[Achc(trans-4)]KKSFK(X2)ERSS-NH2) | 1.2 | 1.05 | 0.99 | 8.86 | 3.36 | 5.64 | fold change (FC) [12]: 26.2
